{
  "source": "ChEMBL document CHEMBL1773023",
  "about": "“Potent and selective phosphopeptide mimetic prodrugs targeted to the Src homology 2 (SH2) domain of signal transducer and activator of transcription 3” (J Med Chem, 2011)",
  "type_in_all_cases": "cell-based",
  "key": {"[1]": {"target": "G1/S-specific cyclin-D1 (Homo sapiens) (UniProt P24385)", "sequence (P24385 whole entry)": "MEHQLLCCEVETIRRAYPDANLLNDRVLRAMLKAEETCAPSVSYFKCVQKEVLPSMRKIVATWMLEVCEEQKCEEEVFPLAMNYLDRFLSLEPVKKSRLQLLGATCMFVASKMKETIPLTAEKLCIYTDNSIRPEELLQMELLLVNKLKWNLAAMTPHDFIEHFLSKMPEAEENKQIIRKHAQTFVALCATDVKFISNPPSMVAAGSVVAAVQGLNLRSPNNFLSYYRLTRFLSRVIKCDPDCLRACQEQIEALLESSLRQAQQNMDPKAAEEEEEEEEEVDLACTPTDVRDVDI", "assay": "Inhibition of Cyclin D1 in human HCC-827 cells at 5 uM after up to 24 hrs by Western blotting"}, "[2]": {"target": "RAC-alpha serine/threonine-protein kinase (Homo sapiens) (UniProt P31749)", "sequence (P31749 whole entry)": "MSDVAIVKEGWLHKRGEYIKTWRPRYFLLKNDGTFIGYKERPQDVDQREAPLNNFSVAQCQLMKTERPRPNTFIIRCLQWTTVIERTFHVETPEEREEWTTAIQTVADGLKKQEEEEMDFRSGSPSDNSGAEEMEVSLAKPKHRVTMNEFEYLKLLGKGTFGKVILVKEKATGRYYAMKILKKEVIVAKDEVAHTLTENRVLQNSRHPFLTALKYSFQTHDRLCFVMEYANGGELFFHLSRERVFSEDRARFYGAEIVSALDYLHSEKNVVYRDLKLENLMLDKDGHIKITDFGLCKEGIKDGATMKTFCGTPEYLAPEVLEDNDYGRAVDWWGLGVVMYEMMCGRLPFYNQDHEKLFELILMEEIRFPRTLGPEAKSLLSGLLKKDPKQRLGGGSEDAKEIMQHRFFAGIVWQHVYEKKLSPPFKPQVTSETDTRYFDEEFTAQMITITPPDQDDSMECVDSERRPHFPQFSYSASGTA", "assay": "Inhibition of EGF-induced Akt phosphorylation at Ser473 in human MDA-MB-468 cells at 5 uM treated 1.5 hrs before EGF challenge measured after 30 mins by Western blotting", "method_in_brief": "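MDA-MB-468 cells pretreated 1.5 h with prodrug (5 μM), then EGF 100 ng/mL for 30 min; lysates split onto three PVDF blots probed for phospho/total Stat3, pSer473/total Akt, and phospho/total Stat5.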"}, "[3]": {"target": "RAC-alpha serine/threonine-protein kinase (Homo sapiens) (UniProt P31749)", "assay": "Inhibition of Akt phosphorylation at Ser473 in human HCC-827 cells at 5 uM after up to 24 hrs by Western blotting"}, "[4]": {"target": "T1, Signal transducer and activator of transcription 3 (Homo sapiens, UniProt P40763)", "T1 sequence (P40763 whole entry, the tested form may be a part)": "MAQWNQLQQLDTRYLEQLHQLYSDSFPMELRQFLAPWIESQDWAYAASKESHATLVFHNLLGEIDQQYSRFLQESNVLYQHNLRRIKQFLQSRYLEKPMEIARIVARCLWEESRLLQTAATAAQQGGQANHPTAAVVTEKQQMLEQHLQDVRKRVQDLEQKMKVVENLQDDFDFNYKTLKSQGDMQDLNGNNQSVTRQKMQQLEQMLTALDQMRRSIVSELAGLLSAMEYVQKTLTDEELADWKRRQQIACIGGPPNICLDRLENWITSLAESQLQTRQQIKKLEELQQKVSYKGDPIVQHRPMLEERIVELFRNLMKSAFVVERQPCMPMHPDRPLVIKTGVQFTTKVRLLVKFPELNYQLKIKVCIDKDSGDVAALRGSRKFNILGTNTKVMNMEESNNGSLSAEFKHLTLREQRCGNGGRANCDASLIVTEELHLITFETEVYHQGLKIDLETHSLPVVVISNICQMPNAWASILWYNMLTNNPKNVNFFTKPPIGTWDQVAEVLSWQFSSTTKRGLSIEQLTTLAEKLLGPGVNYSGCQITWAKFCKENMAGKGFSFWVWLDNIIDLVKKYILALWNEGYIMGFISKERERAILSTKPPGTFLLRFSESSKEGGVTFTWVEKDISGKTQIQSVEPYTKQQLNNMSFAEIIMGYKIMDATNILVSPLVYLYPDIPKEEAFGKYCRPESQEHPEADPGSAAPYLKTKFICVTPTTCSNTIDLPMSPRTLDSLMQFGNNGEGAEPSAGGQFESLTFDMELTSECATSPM", "assay": "Inhibition of SH2 domain of Stat3 constitutive phosphorylation at Tyr705 in human MDA-MB-468 cells at 0.5 uM after 2 hrs by Western blotting", "method_in_brief": "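MDA-MB-468 cells (4×10^5/well, DMEM 10% FCS, overnight) given prodrug from freshly made 10 mM DMSO stock for 2 h. Lysates in Hepes pH 7.4 Triton buffer with phosphatase/protease inhibitors; 12 μg protein on 8% SDS-PAGE, PVDF, probed for pStat3 Y705 by ECL, then stripped and reprobed for total Stat3.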"}, "[5]": {"target": "T1, Signal transducer and activator of transcription 3", "assay": "Inhibition of SH2 domain of Stat3 constitutive phosphorylation at Tyr705 in human MDA-MB-468 cells at 5 uM after 16 hrs by Western blotting", "method_in_brief": "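MDA-MB-468 cells given a single 5 μM prodrug dose and harvested at set times; pTyr705 and total Stat3 by Western blot of 12 μg lysate protein on 8% SDS-PAGE.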"}, "[6]": {"target": "T1, Signal transducer and activator of transcription 3", "assay": "Inhibition of IL6-induced SH2 domain of Stat3 phosphorylation at Tyr705 in human MeWo cells up to 10 uM treated 1.5 hrs before IL6 challenge measured after 30 mins by Western blotting", "method_in_brief": "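Hey, MeWo and A375 cells (3×10^5/well, RPMI1640, overnight, fresh medium) given increasing prodrug concentrations for 2 h, with IL-6 10 ng/mL during the final 30 min; pStat3 and total Stat3 by Western blot.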"}},
  "note": "The source made the active and inactive calls. No cut-off for these calls is given here.",
  "data": [
    {"compound": "C/C(=C\\C(=O)N[C@H]1CCc2cccc3c2N(C1=O)[C@H](C(=O)N[C@H](C)CCC(N)=O)C3)c1ccc(C(F)(F)P(=O)(OCOC(=O)C(C)(C)C)OCOC(=O)C(C)(C)C)cc1", "values": [
      {"measurement": "inhibition", "setting": "[1]", "result": "inactive"},
      {"measurement": "inhibition", "setting": "[2]", "result": "inactive"},
      {"measurement": "inhibition", "setting": "[3]", "result": "inactive"},
      {"measurement": "inhibition", "setting": "[4]", "result": "Active"},
      {"measurement": "inhibition", "setting": "[5]", "result": "inactive"},
      {"measurement": "inhibition", "setting": "[6]", "result": "Active"}
    ]}
  ]
}
